According to ChEMBL document CHEMBL1649531, “In vitro activity of garenoxacin against Streptococcus pneumoniae mutants with characterized resistance mechanisms” (2009):
≈ marks a conversion by molar mass, not a printed value.

Experiments:
Format in all cases: functional
Streptococcus pneumoniae [1] = assay: Antibacterial activity against Streptococcus pneumoniae W001 harboring wild-type parC and gyrA genes
Streptococcus pneumoniae [2] = assay: Antibacterial activity against Streptococcus pneumoniae S004 harboring wild-type parC and gyrA Gly85Asn mutant genes
Streptococcus pneumoniae [3] = assay: Antibacterial activity against Streptococcus pneumoniae W002 harboring wild-type parC and gyrA genes assessed as mutation prevention concentration after 48 hrs
Procedure, shortened: (§1)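 A 200 μl culture at 10 log10 CFU/ml was spread on Mueller-Hinton II agar with 5% sheep blood containing drug at a range of concentrations, then incubated at 37°C in 5% CO2. MPC was taken as the lowest concentration preventing colony formation after 48 h. Determinations were done in duplicate.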

Streptococcus pneumoniae [4] = assay: Antibacterial activity against Streptococcus pneumoniae D002 harboring parC Ser79Phe and gyrA Ser81Phe mutant genes
Streptococcus pneumoniae [5] = assay: Antibacterial activity against Streptococcus pneumoniae D002 harboring parC Ser79Phe and gyrA Ser81Phe mutant genes assessed as mutation prevention concentration after 48 hrs; procedure, shortened: as §1
Streptococcus pneumoniae [6] = assay: Antibacterial activity against Streptococcus pneumoniae D001 harboring parC Ser79Phe and gyrA Gly85Lys mutant genes
Streptococcus pneumoniae [7] = assay: Antibacterial activity against Streptococcus pneumoniae W001 harboring wild-type parC and gyrA genes assessed as mutation prevention concentration after 48 hrs; procedure, shortened: as §1
Streptococcus pneumoniae [8] = assay: Antibacterial activity against Streptococcus pneumoniae S003 harboring wild-type parC and gyrA Ser81Phe mutant genes assessed as mutation prevention concentration after 48 hrs; procedure, shortened: as §1
Streptococcus pneumoniae [9] = assay: Antibacterial activity against Streptococcus pneumoniae S004 harboring wild-type parC and gyrA Gly85Asn mutant genes assessed as mutation prevention concentration after 48 hrs; procedure, shortened: as §1
Streptococcus pneumoniae [10] = assay: Antibacterial activity against Streptococcus pneumoniae S003 harboring wild-type parC and gyrA Ser81Phe mutant genes
Streptococcus pneumoniae [11] = assay: Antibacterial activity against Streptococcus pneumoniae D001 harboring parC Ser79Phe and gyrA Gly85Lys mutant genes assessed as mutation prevention concentration after 48 hrs; procedure, shortened: as §1
Streptococcus pneumoniae [12] = assay: Antibacterial activity against Streptococcus pneumoniae W002 harboring wild-type parC and gyrA genes
Streptococcus pneumoniae [13] = assay: Antibacterial activity against Streptococcus pneumoniae S001 harboring parC Asp83Asn mutant and wild-type gyrA genes assessed as mutation prevention concentration after 48 hrs; procedure, shortened: as §1
Streptococcus pneumoniae [14] = assay: Antibacterial activity against Streptococcus pneumoniae S002 harboring parC Ser79Phe mutant and wild-type gyrA genes assessed as mutation prevention concentration after 48 hrs; procedure, shortened: as §1
Streptococcus pneumoniae [15] = assay: Antibacterial activity against Streptococcus pneumoniae S001 assessed as resistant isolates with GyrA81 mutation in quinolone resistance-determining regions
Procedure, shortened: (§2)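 Up to eight colonies per plate were grown individually, and genomic DNA was screened for ParC Ser79/Asp83 and GyrA Ser81/Gly85 changes by PCR-melting curve analysis with labelled hybridization probes. Sequences were confirmed by direct sequencing.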

Streptococcus pneumoniae [16] = assay: Antibacterial activity against Streptococcus pneumoniae W002 assessed as resistant isolates with GyrA81 mutation in quinolone resistance-determining regions; procedure, shortened: as §2
Streptococcus pneumoniae [17] = assay: Antibacterial activity against Streptococcus pneumoniae W002 assessed as resistant isolates with ParC79 mutation in quinolone resistance-determining regions; procedure, shortened: as §2
Streptococcus pneumoniae [18] = assay: Antibacterial activity against Streptococcus pneumoniae S003 assessed as resistant isolates with GyrA85 mutation in quinolone resistance-determining regions; procedure, shortened: as §2
Streptococcus pneumoniae [19] = assay: Antibacterial activity against Streptococcus pneumoniae W001
Streptococcus pneumoniae [20] = assay: Antibacterial activity against Streptococcus pneumoniae S001 assessed as resistant isolates with ParC79 mutation in quinolone resistance-determining regions; procedure, shortened: as §2
Streptococcus pneumoniae [21] = assay: Antibacterial activity against Streptococcus pneumoniae S004 assessed as resistant isolates with ParC79 mutation in quinolone resistance-determining regions; procedure, shortened: as §2
Streptococcus pneumoniae [22] = assay: Antibacterial activity against Streptococcus pneumoniae S004
Streptococcus pneumoniae [23] = assay: Antibacterial activity against Streptococcus pneumoniae S002 assessed as resistant isolates with GyrA85 mutation in quinolone resistance-determining regions; procedure, shortened: as §2
Streptococcus pneumoniae [24] = assay: Antibacterial activity against Streptococcus pneumoniae S001
Streptococcus pneumoniae [25] = assay: Antibacterial activity against Streptococcus pneumoniae S001 harboring parC Asp83Asn mutant and wild-type gyrA genes
Streptococcus pneumoniae [26] = assay: Antibacterial activity against Streptococcus pneumoniae S002 assessed as resistant isolates with GyrA81 mutation in quinolone resistance-determining regions; procedure, shortened: as §2
Streptococcus pneumoniae [27] = assay: Antibacterial activity against Streptococcus pneumoniae D002
Streptococcus pneumoniae [28] = assay: Antibacterial activity against Streptococcus pneumoniae S004 assessed as resistant isolates with ParC83 mutation in quinolone resistance-determining regions; procedure, shortened: as §2
Streptococcus pneumoniae [29] = assay: Antibacterial activity against Streptococcus pneumoniae D001 assessed as resistant isolates with GyrA81 mutation in quinolone resistance-determining regions; procedure, shortened: as §2
Streptococcus pneumoniae [30] = assay: Antibacterial activity against Streptococcus pneumoniae S004 assessed as resistant isolates with GyrA85 mutation in quinolone resistance-determining regions; procedure, shortened: as §2
Streptococcus pneumoniae [31] = assay: Antibacterial activity against Streptococcus pneumoniae W002 assessed as resistant isolates with GyrA85 mutation in quinolone resistance-determining regions; procedure, shortened: as §2
Streptococcus pneumoniae [32] = assay: Antibacterial activity against Streptococcus pneumoniae S002 harboring parC Ser79Phe mutant and wild-type gyrA genes
Streptococcus pneumoniae [33] = assay: Antibacterial activity against Streptococcus pneumoniae W002 assessed as resistant isolates with ParC83 mutation in quinolone resistance-determining regions; procedure, shortened: as §2
Streptococcus pneumoniae [34] = assay: Antibacterial activity against Streptococcus pneumoniae S001 assessed as resistant isolates with GyrA85 mutation in quinolone resistance-determining regions; procedure, shortened: as §2
Streptococcus pneumoniae [35] = assay: Antibacterial activity against Streptococcus pneumoniae S002
Streptococcus pneumoniae [36] = assay: Antibacterial activity against Streptococcus pneumoniae D002 assessed as resistant isolates with GyrA85 mutation in quinolone resistance-determining regions; procedure, shortened: as §2
Streptococcus pneumoniae [37] = assay: Antibacterial activity against Streptococcus pneumoniae D002 assessed as resistant isolates with ParC83 mutation in quinolone resistance-determining regions; procedure, shortened: as §2
Streptococcus pneumoniae [38] = assay: Antibacterial activity against Streptococcus pneumoniae D001
Streptococcus pneumoniae [39] = assay: Antibacterial activity against Streptococcus pneumoniae W002
Streptococcus pneumoniae [40] = assay: Antibacterial activity against Streptococcus pneumoniae S003 assessed as resistant isolates with ParC79 mutation in quinolone resistance-determining regions; procedure, shortened: as §2
Streptococcus pneumoniae [41] = assay: Antibacterial activity against Streptococcus pneumoniae W001 assessed as resistant isolates with GyrA81 mutation in quinolone resistance-determining regions; procedure, shortened: as §2
Streptococcus pneumoniae [42] = assay: Antibacterial activity against Streptococcus pneumoniae S002 assessed as resistant isolates with ParC83 mutation in quinolone resistance-determining regions; procedure, shortened: as §2
Streptococcus pneumoniae [43] = assay: Antibacterial activity against Streptococcus pneumoniae W001 assessed as resistant isolates with GyrA85 mutation in quinolone resistance-determining regions; procedure, shortened: as §2
Streptococcus pneumoniae [44] = assay: Antibacterial activity against Streptococcus pneumoniae S003 assessed as resistant isolates with ParC83 mutation in quinolone resistance-determining regions; procedure, shortened: as §2
Streptococcus pneumoniae [45] = assay: Antibacterial activity against Streptococcus pneumoniae W001 assessed as resistant isolates with ParC83 mutation in quinolone resistance-determining regions; procedure, shortened: as §2
Streptococcus pneumoniae [46] = assay: Antibacterial activity against Streptococcus pneumoniae W001 assessed as resistant isolates with ParC79 mutation in quinolone resistance-determining regions; procedure, shortened: as §2
Streptococcus pneumoniae [47] = assay: Antibacterial activity against Streptococcus pneumoniae S003

SMILES: COc1c(N2C[C@@H]3CCCN[C@@H]3C2)c(F)cc2c(=O)c(C(=O)O)cn(C3CC3)c12 [MOXIFLOXACIN]
- MIC (Streptococcus pneumoniae [1]): 0.06 µg/mL (≈ 0.149 µM)
- MIC (Streptococcus pneumoniae [2]): 0.12 µg/mL (≈ 0.299 µM)
- Activity (Streptococcus pneumoniae [3]): 0.5 µg/mL
- MIC (Streptococcus pneumoniae [4]): 4 µg/mL (≈ 9.96 µM)
- Activity (Streptococcus pneumoniae [5]): 16 µg/mL
- MIC (Streptococcus pneumoniae [6]): 4 µg/mL (≈ 9.96 µM)
- Activity (Streptococcus pneumoniae [7]): 0.5 µg/mL
- Activity (Streptococcus pneumoniae [8]): 4 µg/mL
- Activity (Streptococcus pneumoniae [9]): 4 µg/mL
- MIC (Streptococcus pneumoniae [10]): 0.06 µg/mL (≈ 0.149 µM)
- Activity (Streptococcus pneumoniae [11]): 16 µg/mL
- MIC (Streptococcus pneumoniae [12]): 0.06 µg/mL (≈ 0.149 µM)

SMILES: O=C(O)c1cn(C2CC2)c2cc(N3CCNCC3)c(F)cc2c1=O [CIPROFLOXACIN]
- Activity (Streptococcus pneumoniae [3]): 8 µg/mL
- MIC (Streptococcus pneumoniae [4]): 8 µg/mL (≈ 24.1 µM)
- Activity (Streptococcus pneumoniae [5]): 256 µg/mL
- MIC (Streptococcus pneumoniae [6]): 32 µg/mL (≈ 96.6 µM)
- Activity (Streptococcus pneumoniae [7]): 8 µg/mL
- Activity (Streptococcus pneumoniae [13]): 128 µg/mL
- Activity (Streptococcus pneumoniae [8]): 64 µg/mL
- Activity (Streptococcus pneumoniae [9]): 64 µg/mL
- Activity (Streptococcus pneumoniae [14]): 128 µg/mL
- Activity (Streptococcus pneumoniae [11]): 256 µg/mL
- MIC (Streptococcus pneumoniae [12]): 0.25 µg/mL (≈ 0.754 µM)

SMILES: C[C@H]1NCc2cc(-c3ccc4c(=O)c(C(=O)O)cn(C5CC5)c4c3OC(F)F)ccc21 [GARENOXACIN]
- Activity (Streptococcus pneumoniae [15]): 77%
- MIC (Streptococcus pneumoniae [1]): 0.015 µg/mL (≈ 0.0352 µM)
- Activity (Streptococcus pneumoniae [16]): 67%
- MIC (Streptococcus pneumoniae [2]): 0.06 µg/mL (≈ 0.141 µM)
- Activity (Streptococcus pneumoniae [3]): 0.12 µg/mL
- Activity (Streptococcus pneumoniae [17]): 0%
- MIC (Streptococcus pneumoniae [4]): 0.5 µg/mL (≈ 1.17 µM)
- Activity (Streptococcus pneumoniae [18]): 0%
- MIC (Streptococcus pneumoniae [19]): 0.015 µg/mL (≈ 0.0352 µM)
- Activity (Streptococcus pneumoniae [5]): 4 µg/mL
- Activity (Streptococcus pneumoniae [20]): 0%
- Activity (Streptococcus pneumoniae [21]): 56%
- MIC (Streptococcus pneumoniae [22]): 0.06 µg/mL (≈ 0.141 µM)
- Activity (Streptococcus pneumoniae [23]): 9%
- MIC (Streptococcus pneumoniae [24]): 0.03 µg/mL (≈ 0.0704 µM)
- MIC (Streptococcus pneumoniae [25]): 0.03 µg/mL (≈ 0.0704 µM)
- Activity (Streptococcus pneumoniae [26]): 48%
- MIC (Streptococcus pneumoniae [27]): 0.5 µg/mL (≈ 1.17 µM)
- MIC (Streptococcus pneumoniae [6]): 0.25 µg/mL (≈ 0.586 µM)
- Activity (Streptococcus pneumoniae [28]): 0%
- Activity (Streptococcus pneumoniae [29]): 70%
- Activity (Streptococcus pneumoniae [7]): 0.12 µg/mL
- Activity (Streptococcus pneumoniae [30]): 0%
- Activity (Streptococcus pneumoniae [13]): 1 µg/mL
- Activity (Streptococcus pneumoniae [31]): 0%
- MIC (Streptococcus pneumoniae [32]): 0.06 µg/mL (≈ 0.141 µM)
- Activity (Streptococcus pneumoniae [33]): 0%
- Activity (Streptococcus pneumoniae [34]): 0%
- MIC (Streptococcus pneumoniae [35]): 0.06 µg/mL (≈ 0.141 µM)
- Activity (Streptococcus pneumoniae [8]): 2 µg/mL
- Activity (Streptococcus pneumoniae [36]): 50%
- Activity (Streptococcus pneumoniae [37]): 21%
- Activity (Streptococcus pneumoniae [9]): 2 µg/mL
- MIC (Streptococcus pneumoniae [38]): 0.25 µg/mL (≈ 0.586 µM)
- MIC (Streptococcus pneumoniae [39]): 0.015 µg/mL (≈ 0.0352 µM)
- Activity (Streptococcus pneumoniae [40]): 65%
- Activity (Streptococcus pneumoniae [41]): 50%
- Activity (Streptococcus pneumoniae [42]): 0%
- MIC (Streptococcus pneumoniae [10]): 0.06 µg/mL (≈ 0.141 µM)
- Activity (Streptococcus pneumoniae [43]): 12%
- Activity (Streptococcus pneumoniae [44]): 0%
- Activity (Streptococcus pneumoniae [45]): 0%
- Activity (Streptococcus pneumoniae [14]): 1 µg/mL
- Activity (Streptococcus pneumoniae [46]): 0%
- MIC (Streptococcus pneumoniae [47]): 0.06 µg/mL (≈ 0.141 µM)
- Activity (Streptococcus pneumoniae [11]): 4 µg/mL
- MIC (Streptococcus pneumoniae [12]): 0.015 µg/mL (≈ 0.0352 µM)
